# GalR3 antag: GalR3 antagonists in HEK293 cells, primary screen, cell-based, fluorescence readout. Galanin receptor type 3 (Homo sapiens), O60755. HEK293 GalR3-CNG cAMP membrane potential fluorescence; galR3 body fused to GalR1 C-terminus. inhibition, % at 3 µM. 360,000 tested, 0.44% active. AID 651719, 2012;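 active = inhibition above the screen-wide average plus 3 SD, cut at about 13% in these data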;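 note: forskolin and galanin both at EC90 stimulate the cells; cAMP rise reported by CNG channel membrane potential dye signal; 0% = forskolin plus galanin with DMSO and 100% = forskolin alone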
# Target sequence (O60755 1-299 limits assumed): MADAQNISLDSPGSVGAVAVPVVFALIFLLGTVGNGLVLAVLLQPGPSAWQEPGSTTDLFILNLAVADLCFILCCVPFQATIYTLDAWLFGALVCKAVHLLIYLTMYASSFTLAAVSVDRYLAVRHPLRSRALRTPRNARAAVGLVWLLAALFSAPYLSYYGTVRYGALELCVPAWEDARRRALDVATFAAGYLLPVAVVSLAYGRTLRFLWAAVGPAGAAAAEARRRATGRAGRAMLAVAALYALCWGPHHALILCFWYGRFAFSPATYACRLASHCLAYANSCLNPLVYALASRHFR
# COUP-TFII inh: NR2F2 transcriptional activity inhibitors, primary screen, cell-based, luciferase reporter, HEK293T, luminescence | AID 686940, 2013 | HEK293T NGFI-A luciferase reporter | 370,000 tested, 0.7% active | COUP transcription factor 2 (Homo sapiens), P24468 | inhibition, % at 8.6 µM;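 active = inhibition above a per-plate cutoff, mean inhibition of test wells between control levels plus 3 SD, cut at about 38% in these data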;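 note: cells cotransfected with COUP-TFII expression vector driving the NGFI-A reporter; 0% = median of COUP-TF2 test wells and 100% = reporter-only cells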
# CHT block: inhibitors of human choline transporter CHT | CHT-expressing cells, membrane potential dye, choline response; stronger effect = lower value | B-score at 10 µM | 310,000 tested, 0.86% active;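 active = B-score over 3 SD under the library average, and starting fluorescence ratio not unusually high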;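 note: choline stimulus applied at its EC90 after an EC20 pre-addition; B-score computed on integrated fluorescence ratio after choline addition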
# NR2E3 ag-1: inhibitors of NR2E3-RetCOR corepressor binding, primary screen, NR2E3 agonist project, biochemical, TR-FRET, GST-NR2E3, biotin-RetCOR; 320,000 tested, 0.12% active; Photoreceptor-specific nuclear receptor (Homo sapiens), Q9Y5X4; inhibition of corepressor binding, % at 4.78 µM; 1536-well; AID 2300, 2010;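 active = percent inhibition above the cutoff of mean plus 3 SD of all tested compounds, set per screening campaign, cut at about 20% in these data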;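 note: 0% = DMSO wells and 100% = biotin wells as full block of FRET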
#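 Test system: GST-NR2E3 and biotin-RetCOR proteins | Quantity: 1.35 nM GST-tagged NR2E3 final | Medium: Tris pH 7.5 | Also added: 7 nM biotin-RetCOR | Dosing: Compound at 4.8 µM, single dose | Timing: 5 h at 4 °C | Detection: Time-resolved FRET | Read-out basis: Percent inhibition | Benchmarks: Biotin wells as high control, 0.6% DMSO wells as low control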
# NR2E3 ag-2: NR2E3 agonists in two-hybrid cells, primary screen, cell-based, luminescence, CHO-S, Gal4-NCOR/VP16-NR2E3. luciferase. inhibition of corepressor binding, % at 3.98 µM. 360,000 tested, 0.35% active. AID 602229, 2012;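 active = inhibition above the mean of all tested compounds plus 3 SD, cut at about 70% in these data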;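 note: 0% = DMSO with NR2E3 transfected cells and 100% = cells lacking NR2E3 construct; higher means lower luciferase signal from less NR2E3 corepressor binding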
# CHT PAM: CHT positive allosteric modulators, primary screen, cell-based, membrane potential dye, choline EC20 | High affinity choline transporter 1 (Homo sapiens), Q9GZV3 | CHT-expressing cells; stronger effect = higher value; LV-AA mutant CHT in HEK293 cells | B-score at 10 µM | 310,000 tested, 0.49% active;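 active = initial fluorescence not abnormally high and integrated response B-score, plate-corrected, over 3 SD above library mean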
# CHT inh conf: CHT inhibitors, confirmation, cell-based, membrane potential dye, duplicate; CHT activity remaining % of control (stronger effect = lower value), % at 10 µM; 2,400 tested, 70% active; shares compounds with CHT block; CHT-expressing cells, choline membrane potential dye; LV-to-AA substituted CHT, HEK293 cells;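 active = choline transporter activity left, mean of duplicates at 10 µM, below buffer-only control mean minus 3 SD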;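 note: depolarization triggered by choline at its EC90 following an EC20 pre-addition; 0% = hemicholinium-3 full block and 100% = buffer-only control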
# HEK293 MPD ctr: membrane potential effects in parental HEK293, counter-screen for CHT inhibitor project, cell-based, membrane potential dye; shares compounds with CHT block; choline response; active = decrease or increase beyond buffer ±3SD; AID 493222, 2011; membrane potential ratio readout (active if shifted either direction beyond buffer ±3SD; no single direction) at 10 µM; 2,400 tested, 4% active;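 note: parental cells lack the transporter so any hit is non-specific; ratio is peak minus trough fluorescence over baseline after EC90 choline challenge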
# An asterisk follows results filed as active; i = inactive; . = no result given. This is a sample that favours compounds with a hit; in the whole collection about 2.3% have one here.
SMILES,GalR3 antag,COUP-TFII inh,CHT block,NR2E3 ag-1,NR2E3 ag-2,CHT PAM,CHT inh conf,HEK293 MPD ctr
CC1C(=O)N(c2ccc(S(=O)(=O)N(C)C)cc2)C1(/C=C/c1ccccc1)C(=O)NC1CCCC1 (stereo not given),0,-1,-6.8*,-4,-9,i,i,i
CC(C)Cn1c(N)c(C(=O)COC(=O)c2ccccc2Cl)c(=O)n(C)c1=O,-3,8,-10*,6,7,i,i,i
Cc1sc2ncnc(N3CCC(C(=O)Nc4nc(-c5cccs5)cs4)CC3)c2c1C,-1,18,i,3,-5,i,.,.
O=C(c1ccc(F)cc1Cl)N1CCC(Oc2cccnc2)CC1,.,-18,.,.,.,.,.,.
CCOc1ccc(N(CC)S(=O)(=O)c2c(C)[nH]c(=O)[nH]c2=O)cc1,-6,6,i,-1,1,i,.,.
Cc1c(N=Cc2cc(Br)cc(Br)c2O)cccc1C(=O)O,-5,11,-5.7*,-2,16,i,57%*,i
CCc1ccc(OC(C)C(=O)Nc2ccc(S(=O)(=O)Nc3nccs3)cc2)cc1 (stereo not given),-6,24,-5*,-6,-8,i,59%*,i
CCS(=O)(=O)C1=NN2C(=N)/C(=C\c3ccc(OS(=O)(=O)c4ccccc4)cc3)C(=O)N=C2S1,.,.,-8.7*,-3,-52,i,42%*,i
CCn1c2ccccc2c2cc(C=Nn3c(-c4ccccn4)n[nH]c3=S)ccc21,.,-25,.,.,.,.,.,.
CC[N+](CC)(CC)CCOc1ccc(/C=C/c2ccccc2)cc1,.,-10,i,2,-3,i,.,.
Cc1ccc(NC(=S)Nc2ccc3nc(-c4ccccn4)c(-c4ccccn4)nc3c2)cc1C,.,.,-5.3*,-1,0,i,60%*,i
CCCN1CCS(=O)(=O)N(Cc2cn(Cc3ccc(OC)cc3)nn2)C(C(=O)OC)C1 (stereo not given),.,-15,.,.,.,.,.,.
Cc1ccnc(SCc2cc(=O)c(OC(=O)c3ccc(S(=O)(=O)N(C)C)cc3)co2)n1,0,-5,-6.5*,-1,-11,i,58%*,i
CCCOc1ccccc1C1CC(=O)NC2=C1C(=O)CCC2 (stereo not given),-1,2,i,4,-89,i,.,.
Cc1cc(=O)[nH]c(SCC(=O)c2ccc(C)c(C)c2)n1,-1,-6,-7.3*,5,-19,i,64%*,i
N=C1N(C(=O)OCc2ccccc2)/C(=C\C2=CCCCC2)C(Cc2ccccc2)N1Cc1ccccc1 (stereo not given),.,2,.,.,.,.,.,.
CCCCCc1c2c(cc(O)c1C(=O)O)OC(=O)c1c(cc(OC)cc1C(=O)CCCC)O2,.,.,-5.3*,-4,12,i,35%*,i
C=CCNCc1ccc(OC)cc1OC,.,11,.,.,.,.,.,.
CC1=C(C(=O)OC(C)C)C(c2ccc(Br)s2)NC(=O)N1C (stereo not given),-4,1,-5.1*,2,13,i,58%*,i
O=C(COC(=O)Cc1ccsc1)NCc1ccccc1,-1,19,i,4,-31,i,.,.
Cc1ccc(S(=O)(=O)NC(C)C(=O)Nc2ccc3c(c2)OCO3)cc1 (stereo not given),-9,-6,-9*,1,-44,i,i,i
NC(=S)N/N=C\c1c2ccccc2cc2ccccc12,-2,-8,i,2,-28,i,.,.
CCN(CC)S(=O)(=O)c1ccc(/C=C/C(=O)NC2CCCCC2)cc1,-8,-3,-7.1*,1,-15,i,46%*,i
COC(=O)c1cc(-c2cccs2)c(=O)n2c1CCC2,.,14,.,.,.,.,.,.
Cc1ccc(SCC2(O)CCN(C(=O)c3ccc(Cl)cc3)CC2)cc1,-2,4,-5.8*,-4,14,i,65%*,i
SMILES,GalR3 antag,COUP-TFII inh,CHT block,NR2E3 ag-1,NR2E3 ag-2,CHT PAM,CHT inh conf,HEK293 MPD ctr
COc1cccc(CNc2ccc(N3CCC(C)CC3)cc2)c1OC,-5,1,-5.4*,0,-4,i,54%*,i
COc1cccc(CNC(=O)[C@H]2CCCN2C(=O)[C@H]2CCCN2C(=O)c2cccc3ccccc23)c1,-4,19,.,.,.,.,.,.
O=C(CSc1nc2ccccc2[nH]1)N1CCN(c2ccccc2)CC1,2,-6,i,2,-1,i,.,.
Cc1ccc(OCCCN2CCOCC2)c([N+](=O)[O-])c1,0,-21,-6.1*,-2,-17,i,i,i
COn1c(SCc2ccc(Cl)cc2)nc2ccccc2c1=O,-5,11,i,1,-12,i,.,.
CCOc1cccc(-c2nn(-c3ccccc3)cc2/C=C(/C#N)C(=O)NCCCn2ccnc2)c1,-2,-10,-9.2*,1,18,i,61%*,i
COC(=O)C1CN(Cc2cn(CCOC(C)=O)nn2)CCS(=O)(=O)N1Cc1ccc(F)cc1 (stereo not given),.,1,.,.,.,.,.,.
NC(=O)CCCn1c(C(=O)c2cc(Cl)c(N)c(Cl)c2)c2ccc(C(F)(F)F)cc2[n+]1[O-],-5,4,-10*,2,-1,i,-1.6%*,i
Oc1c(Br)cc(Br)cc1C=Nc1cccnc1,-7,2,-7.8*,-6,-105,i,62%*,i
CNC(=O)[C@@H](NC(=O)[C@H](CC(C)C)[C@H](O)C(=O)NO)C(C)(C)C,.,27,.,.,.,.,.,.
O=C1CC(O)(C(F)(F)F)Oc2c1ccc1ccccc21 (stereo not given),-2,10,-8.1*,-3,-5,i,46%*,i
O=C(Nc1ccc2ccccc2c1)NC1CCCCN(Cc2ccc(Cl)cc2)C1=O (stereo not given),.,-13,.,.,.,.,.,.

# Bioassay records as filed in PubChem.
